The source of these data is PMC8343189 (Acta Pharmaceutica Sinica. B, 2020).

In data set [1] the test system is intracellular Ca^2+ concentration. The experiment in a line: Intracellular Ca^2+ fluorescence. Particulars: 30 μmol/L compound, 200 μmol/L ATP, Cal520, control 2.3 folds. It counts as cell-based.
Data set [2] has as its system SD rats. The experiment in a line: Formalin test on rat. Type of data set: in vivo. Conditions: for number of foot lifts, phase 2: phase 2, vehicle 121 foot lifts. In a few lines: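 30 min later, 50 μL 5% formalin injected into the left paw; controls received saline. Foot lifts counted over phase 1 (0–10 min) and phase 2 (10–60 min). Mean ± SD; ANOVA vs vehicle.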
The nature of data set [3]: Stability under different pH conditions. Type of data set: physicochemical. Particulars: 37 °C, 100 μmol/L, mean ± SD, n = 3. In a few lines:
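Test compound diluted to 100 μmol/L in phosphate buffers at pH 1.0, 4.0, 6.8, 7.4 and 9.0 and held in a 37 °C water bath. HPLC−UV peak area measured at 0, 2 and 5 h; residual expressed relative to the 0 h peak area.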

For another data set, the system named is CHO cells. The experiment in a line: SRB proliferative cytotoxicity in CHO cells. Type of data set: cell-based, Chinese Hamster. Conditions: 72 h. Put shortly:
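CHO cells in DMEM with 10% FBS, seeded overnight, then exposed to test compound or DMSO vehicle for 72 h. Cells fixed with 10% TCA for 1 h at 4 °C and stained with 0.4% SRB in 1% acetic acid for 15 min in the dark. Washed with acetic acid, dye dissolved in 10 mmol/L Tris-base, absorbance read at 540 nm. n = 3, mean ± SEM, t-test vs DMSO control.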

The target in a further data set is T1, ANO1 (Homo sapiens, UniProt Q5XXA6, DEL476-501).
T1 sequence (Q5XXA6 with tags, fused parts or gaps isoform Q5XXA6-5 DEL539-564): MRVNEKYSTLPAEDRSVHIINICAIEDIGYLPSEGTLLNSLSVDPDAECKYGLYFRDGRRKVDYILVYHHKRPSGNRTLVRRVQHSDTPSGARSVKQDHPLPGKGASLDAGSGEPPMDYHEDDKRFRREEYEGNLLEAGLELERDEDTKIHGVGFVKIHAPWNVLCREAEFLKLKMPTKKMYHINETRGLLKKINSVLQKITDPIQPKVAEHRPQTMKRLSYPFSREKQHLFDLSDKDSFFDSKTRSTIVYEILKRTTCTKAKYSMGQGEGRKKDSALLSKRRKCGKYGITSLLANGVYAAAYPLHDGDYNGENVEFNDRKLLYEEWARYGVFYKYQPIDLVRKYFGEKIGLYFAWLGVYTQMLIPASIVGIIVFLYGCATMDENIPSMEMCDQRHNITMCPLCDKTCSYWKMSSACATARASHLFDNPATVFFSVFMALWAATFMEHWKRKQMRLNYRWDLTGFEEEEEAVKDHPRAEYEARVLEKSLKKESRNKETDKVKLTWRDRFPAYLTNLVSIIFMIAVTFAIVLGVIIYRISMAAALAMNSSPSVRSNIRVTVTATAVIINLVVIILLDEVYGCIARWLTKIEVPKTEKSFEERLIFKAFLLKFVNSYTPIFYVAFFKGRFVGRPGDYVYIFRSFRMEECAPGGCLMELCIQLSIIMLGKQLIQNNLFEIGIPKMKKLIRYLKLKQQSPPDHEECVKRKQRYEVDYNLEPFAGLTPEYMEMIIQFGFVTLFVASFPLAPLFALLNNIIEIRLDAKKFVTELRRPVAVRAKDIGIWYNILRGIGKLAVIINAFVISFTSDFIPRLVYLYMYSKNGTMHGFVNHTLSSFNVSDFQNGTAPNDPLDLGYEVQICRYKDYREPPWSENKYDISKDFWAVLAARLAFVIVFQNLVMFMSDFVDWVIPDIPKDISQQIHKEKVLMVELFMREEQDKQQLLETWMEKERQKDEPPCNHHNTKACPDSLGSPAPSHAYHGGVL
Nature of the data set: YFP fluorescence quenching assay in ANO1-overexpressing FRT cell line. Type of data set: cell-based.

Data set [4] concerns SD rats. Nature of the data set: Chronic constriction injury model. Type of data set: in vivo. Particulars: rat CCI, Electronic Von Frey, vehicle 11.5.

As usually defined, the IC50 is the midpoint of a concentration-inhibition curve. Read a low IC50 as higher potency.

For `CCOC(=O)C1=C(COCCN)NC(C)=C(C(=O)OC)C1c1ccccc1Cl` (stereo not shown) [Amlodipine, reference compound], the “maximum relative fluorescence units (RFU) vs initial value (Ca^2+ influx)” value in data set [1] is on record as “remained unchanged”.

Regarding `CC(C)(C)C1CCc2c(sc(NC(=O)c3ccco3)c2C(=O)O)C1` (stereo not shown) [Compound 1, 6-(tert-Butyl)-2-(furan-2-carboxamido)-4,5,6,7-tetrahydrobenzo[b]thiophene-3-carboxylic acid, reference compound], the “analgesic effect in phase 2 compared with vehicle” value with SD rats [2] (80 mg/kg i.g., phase 2) is reported as “no significant analgesic effect”. Besides, the “number of foot lifts, phase 2” value in the data set with SD rats [2] (80 mg/kg i.g.) is 84 foot lifts. The “5 h residual compound under different pH (%) pH 1.0” value in data set [3] (pH 1.0, 5 h) stood at 93.8 ± 4.0%. The “5 h residual compound under different pH (%) pH 4.0” value in data set [3] (pH 4.0, 5 h) turned out to be 85.3 ± 8.1%. Besides, in data set [3] (pH 6.8, 5 h), the “5 h residual compound under different pH (%) pH 6.8” value is 94.9 ± 2.9%. Besides, the “5 h residual compound under different pH (%) pH 7.4” value in data set [3] (pH 7.4, 5 h) was 98.7 ± 0.7%. The “5 h residual compound under different pH (%) pH 9.0” value in data set [3] (pH 9.0, 5 h) is given as 97.6 ± 1.2%. In addition, the “effect on CHO cell proliferation” value in the data set on CHO cells (all concentrations tested) is “inhibited cell proliferation”.

On ANO1, `CC(C)(C)c1ccc(C(=O)Nc2scc(-c3ccc(F)cc3)c2C(=O)O)cc1` [Compound 33, 2-(4-(tert-Butyl)benzamido)-4-(4-fluorophenyl) thiophene-3-carboxylic acid] came in with an IC50 of 9.62 µM.

In the case of `CC(C)(C)c1ccc(C(=O)Nc2scc(-c3ccc(Cl)cc3)c2C(=O)O)cc1` [Compound 34, 2-(4-(tert-Butyl)benzamido)-4-(4-chlorophenyl) thiophene-3-carboxylic acid], at ANO1, the IC50 was 1.34 µM.

For the compound `CC(C)(C)c1ccc(C(=O)Nc2scc(-c3ccc(C(F)(F)F)cc3)c2C(=O)O)cc1` [Compound 35, 2-(4-(tert-Butyl)benzamido)-4-(4-(trifluoromethyl)phenyl) thiophene-3-carboxylic acid], the IC50 at ANO1 was greater than 100 µM.

For `CC(C)(C)c1ccc(C(=O)Nc2scc(-c3ccc(C(C)(C)C)cc3)c2C(=O)O)cc1` [Compound 36, 2-(4-(tert-Butyl)benzamido)-4-(4-(tert-butyl)phenyl) thiophene-3-carboxylic acid], half-maximal inhibition against ANO1 (IC50) was put at 3.67 µM.

With `CC(C)(C)c1ccc(C(=O)Nc2scc(-c3ccc(-c4ccccc4)cc3)c2C(=O)O)cc1` [Compound 37, 4-([1,1′-Biphenyl]-4-yl)-2-(4-(tert-butyl)benzamido) thiophene-3-carboxylic acid], the half-inhibitory concentration (IC50) against ANO1 is 2.3 µM.

With `CC(C)(C)c1ccc(C(=O)Nc2scc(-c3ccc(Cl)cc3Cl)c2C(=O)O)cc1` [Compound 38, 2-(4-(tert-Butyl)benzamido)-4-(2,4-dichlorophenyl) thiophene-3-carboxylic acid], at ANO1, the IC50 was greater than 100 µM.

As to `CC(C)(C)c1ccc(C(=O)Nc2scc(-c3ccc4ccccc4c3)c2C(=O)O)cc1` [Compound 39, 2-(4-(tert-Butyl)benzamido)-4-(naphthalen-2-yl) thiophene-3-carboxylic acid], on ANO1, the IC50 came to 1.29 µM.

`COc1ccc(-c2csc(NC(=O)c3cccs3)c2C(=O)O)cc1` [Compound 40, 4-(4-Methoxyphenyl)-2-(thiophene-2-carboxamido) thiophene-3-carboxylic acid] displayed an IC50 at ANO1 of 25.5 µM. This IC50 is about 20-fold higher than that of the compound before.

With `COc1ccc(C(=O)Nc2scc(-c3ccc(C(C)(C)C)cc3)c2C(=O)O)cc1` [Compound 41, 4-(4-(tert-Butyl)phenyl)-2-(4-methoxybenzamido) thiophene-3-carboxylic acid], the IC50 against ANO1 is 2.28 µM.

`O=C(Nc1scc(-c2ccc(Cl)cc2)c1C(=O)O)c1ccc2ccccc2c1` [Compound 43, 2-(2-Naphthamido)-4-(4-chlorophenyl) thiophene-3-carboxylic acid] registered an IC50 on ANO1 of 2.45 µM. This IC50 and that of the compound before are within 1.5-fold of each other.

The compound `O=C(Nc1scc(-c2ccc(Cl)cc2)c1C(=O)O)c1ccc(Cl)cc1Cl` [Compound 44, 4-(4-Chlorophenyl)-2-(2,4-dichlorobenzamido)thiophene-3-carboxylic acid] yielded an IC50 on ANO1 of 1.24 µM.

Regarding `O=C(Nc1scc(-c2ccc(Cl)cc2)c1C(=O)O)c1cccs1` [Compound 45, 4-(4-Chlorophenyl)-2-(thiophene-2-carboxamido) thiophene-3-carboxylic acid], the IC50 at ANO1 stood at 1.74 µM.

As for `Cc1ccc(C(=O)Nc2scc(-c3ccc(Cl)cc3)c2C(=O)O)c2ccccc12` [Compound 46, 4-(4-Chlorophenyl)-2-(4-methyl-1-naphthamido) thiophene-3-carboxylic acid], the midpoint of inhibition at ANO1, the IC50, lay at 14.5 µM.

At ANO1, `CC(C)(C)c1ccc(C(=O)Nc2sc3c(c2C(=O)O)-c2ccccc2C3)cc1` [Compound 47, 2-(4-(tert-Butyl)benzamido)-8H-indeno [2,1-b] thiophene-3-carboxylic acid] displayed a half-maximal inhibitory concentration (IC50) of 12.6 µM. This IC50 and that of the compound before are within 1.5-fold of each other.

On ANO1, `COc1ccc2c(c1)Cc1sc(NC(=O)c3ccc(C(C)(C)C)cc3)c(C(=O)O)c1-2` [Compound 48, 2-(4-(tert-Butyl)benzamido)-6-methoxy-8H-indeno [2,1-b] thiophene-3-carboxylic acid] had an IC50 of 28.9 µM.

On ANO1, `O=C(Nc1sc2c(c1C(=O)O)-c1ccccc1C2)c1cccs1` [Compound 49, 2-(Thiophene-2-carboxamido)-8H-indeno [2,1-b] thiophene-3-carboxylic acid] yielded an IC50 of 11.3 µM.

On ANO1, `O=C(Nc1sc2c(c1C(=O)O)-c1ccccc1C2)c1ccc2ccccc2c1` [Compound 50, 2-(2-Naphthamido)-8H-indeno [2,1-b] thiophene-3-carboxylic acid] yielded a 50% inhibitory concentration (IC50) of 1.91 µM.

Consider `O=C(O)c1c(NC(=O)c2cccc3ccccc23)sc2c1-c1ccccc1C2` [Compound 51, 2-(1-Naphthamido)-8H-indeno [2,1-b] thiophene-3-carboxylic acid], for which, on ANO1, the IC50 was 2.21 µM. The IC50 values of the last two compounds are within 1.5-fold of each other.

Compound `CC(C)(C)c1ccc(C(=O)Nc2sc3c(c2C(=O)O)-c2ccccc2C3(C)C)cc1` [Compound 52, 2-(4-(tert-Butyl)benzamido)-8,8-dimethyl-8H-indeno [2,1-b] thiophene-3-carboxylic acid] gave a half-maximal inhibitory concentration (IC50) against ANO1 of 3.33 µM.

As to `CC(C)(C)c1ccc(C(=O)Nc2sc3c(c2C(=O)O)-c2ccccc2CC3)cc1` [Compound 53, 2-(4-(tert-Butyl)benzamido)-4,5-dihydronaphtho [2,1-b] thiophene-1-carboxylic acid], the half-inhibitory concentration (IC50) against ANO1 is 5.15 µM. Against the preceding compound, the IC50 is about 1.5-fold higher.

For the compound `CCc1c(C)nc(SCC(=O)Nc2nc(-c3ccc(OC)cc3)cs2)[nH]c1=O` [Compound T16Ainh-A01], in the data set with CHO cells (1 and 3 μmol/L), the “effect on CHO cell proliferation” value is on record as “weak effect”.

As for `CCOC(=O)Nc1ccc(NCc2ccc(F)cc2)nc1N` [Flupirtine], the “PTI, pain threshold rate change (%) of 1 h compared to 0 h” value in the data set with SD rats [4] (100 mg/kg i.g.) is 36.2%. In the data set with SD rats [2] (200 mg/kg i.g.), the “number of foot lifts, phase 2” value was found to be 74 foot lifts.

In the case of `CC(C)C[C@H](CN)CC(=O)O` [Pregabalin], the “PTI, pain threshold rate change (%) of 1 h compared to 0 h” value with SD rats [4] (40 mg/kg i.g.) came out at 60.4%. In the data set on SD rats [2] (40 mg/kg i.g.), the “number of foot lifts, phase 2” value was found to be 44 foot lifts.
